{"data": "Measurements pooled from the literature", "PTGS2": "Prostaglandin G/H synthase 2 (PTGS2, Homo sapiens, UniProt P35354)", "Penicillin-binding protein 2X": "Penicillin-binding protein 2X (Streptococcus pneumoniae R6, UniProt P59676)", "note": "Compare with care: the assays were run in different laboratories."}
{"SMILES": "C=CCOc1ccc(C(=O)/C=C/c2ccc(OC)cc2)c(OS(=O)(=O)c2ccc(F)cc2)c1I", "target": "PTGS2", "assay": "enzyme activity, inhibitor", "endpoint": "IC50", "value": "28.9 µM"}
{"SMILES": "COc1cc2c(cc1OC)CN(CCc1ccc(NC(=O)c3cccc4c(=O)c5cccc(OC)c5[nH]c34)cc1)CC2", "target": "Alpha-1D adrenergic receptor (ADRA1D, Homo sapiens, UniProt P25100)", "assay": "cell-free assay", "endpoint": "Ki", "value": "144 nM"}
{"SMILES": "Cn1c(=O)n(CCCCN2CCC3(CC2)OCc2ccccc23)c2ccccc21", "target": "Sigma non-opioid intracellular receptor 1 (SIGMAR1, Cavia porcellus, UniProt Q60492)", "assay": "ligand displacement, radioligand", "conditions": "cell membranes", "endpoint": "Ki", "value": "14.1 nM"}
{"SMILES": "C=CCOc1ccc(C(=O)/C=C/c2cccc(F)c2)c(OS(=O)(=O)c2ccc(F)cc2)c1I", "target": "PTGS2", "assay": "enzyme activity, inhibitor", "endpoint": "IC50", "value": "18.6 µM"}
{"SMILES": "CC(C)(C)CNCc1nc2ccccc2n1CCOc1ccccc1", "target": "Penicillin-binding protein 2X", "assay": "binding, MST", "endpoint": "Kd", "value": "115 µM"}
{"SMILES": "COc1ccc2cc3[n+](cc2c1OC)CCc1cc2c(cc1-3)OCO2", "target": "Zinc finger protein GLI1 (GLI1, Homo sapiens, UniProt P08151)", "assay": "binding, SPR", "endpoint": "Kd", "value": "~0.652 µM"}
{"SMILES": "Fc1c(F)c(F)c(OCCn2c(CNCC34CC5CC(CC(C5)C3)C4)nc3ccccc32)c(F)c1F", "target": "Penicillin-binding protein 2X", "assay": "binding, MST", "endpoint": "Kd", "value": "70 µM"}
{"SMILES": "CN1CC[C@@]2(C)c3cc(OC(=O)Nc4ccccc4)ccc3N(C)[C@@H]12", "target": "Retinal dehydrogenase 2 (ALDH1A2, Homo sapiens, UniProt O94788)", "assay": "enzyme activity, inhibitor, fluorescence", "conditions": "15 min, pH 7.5", "endpoint": "IC50", "value": "< 10 µM"}
{"SMILES": "CCCCC/C=C\\C/C=C\\C/C=C\\C/C=C\\CCCC(=O)OC(CO)CO", "target": "Fatty acid-binding protein 5-ANS (Mus musculus, UniProt Q05816)", "assay": "ligand displacement, fluorescence", "endpoint": "Ki", "value": "1000 nM"}
